Results published in ChEMBL document CHEMBL1127855, “Antitumor agents. 144. New gamma-lactone ring-modified arylamino etoposide analogs as inhibitors of human DNA topoisomerase II” (1994).

Columns and labels:
[1] = test system: Nucleic Acid; experiment: Percent of cellular protein-DNA complex formation at concentration of 20 uM; format: functional; details: Homo sapiens
[2] = test system: KB; experiment: Cytotoxicity against KB-ATCC cell lines after a 3-day incubation; format: functional; details: Homo sapiens, 72 h, read-out: ID50 (the source's name)
Method in brief: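 KB-ATCC cells were incubated with compound for 3 days. The read-out was cell number, and ID50 was taken as the concentration giving a 50% reduction.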

[3] = molecular target: DNA topoisomerase II (Homo sapiens) (UniProt P11388+Q02880); experiment: Inhibition of human DNA topoisomerase II activity; format: protein assay
Method in brief: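 Each compound was tested in triplicate at 5, 10, 25, 50 and 100 µM. ID50 was set from the degree of inhibition seen at these concentrations.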

ID50 [3] [µM]	SMILES	Complex formation [1] [%]	IC50 [2] [µM]
	COc1cc([C@@H]2c3cc4c(cc3[C@@H](O[C@@H]3O[C@@H]5CO[C@@H](C)O[C@H]5[C@H](O)[C@H]3O)[C@H]3COC(=O)[C@H]23)OCO4)cc(OC)c1O [ETOPOSIDE]	100	0.2
> 100	COc1cc([C@@H]2c3cc4c(cc3[C@@H](Nc3ccc(F)cc3)[C@H]3CO[C@@H](OC)[C@H]23)OCO4)cc(OC)c1O	66	5.5
50	COc1cc([C@@H]2c3cc4c(cc3[C@@H](Nc3ccc(F)cc3)[C@H]3COC[C@H]23)OCO4)cc(OC)c1O	125	4.1
	COc1cc([C@@H]2c3cc4c(cc3[C@@H](Nc3ccc(F)cc3)[C@H]3COC(=O)[C@H]23)OCO4)cc(OC)c1O	213	0.24
50	COc1cc([C@@H]2c3cc4c(cc3[C@@H](Nc3ccc(F)cc3)[C@H]3CO[C@@H](O)[C@H]23)OCO4)cc(OC)c1O	87	2.2
50	COc1cc([C@@H]2c3cc4c(cc3[C@@H](Nc3ccccc3)[C@H]3COC[C@H]23)OCO4)cc(OC)c1O	139	2.6
100	COc1cc([C@@H]2c3cc4c(cc3[C@@H](Nc3ccccc3)[C@H]3CO[C@@H](OC)[C@H]23)OCO4)cc(OC)c1O	96	5.5
